Active and inactive are the calls of the source.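 How the source made its calls, unless noted: active means inhibition at or above 50% at 10 µM; inactive means inhibition below 50%.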
Columns and labels:
[1] = inhibitors of TNFa-induced NFkB p65 translocation, primary screen, imaging, HUVEC, MLSMR starter and 10KST1 sets (AID 438;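 active means inhibition above 20% together with a positive visual image hit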;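 further: compound added about 3h40 before a 20 min TNFalpha stimulation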;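 on inhibition: signal is the nuclear over cytoplasmic p65 intensity ratio per well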); conditions: HUVEC TNFa-induced p65 nuclear translocation; cell count: measured here: nuclei count (cytotoxicity indicator), at 2.08 µM; inhibition: at 2 µM, stronger effect = higher value, 0% TNFa-plus-vehicle, 100% no-TNFa wells
[2] = reduction of polyQ htt aggregates in cells – imaging, exon1htt(103Q)mCFP cells, high-content imaging, primary screen (AID 483;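 active means visual image review flags a hit and inhibition of aggregation exceeds 20%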;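 further: compound exposure lasted 3 days before fixation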;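 on nuclei count: percent of the per-plate median nuclei count of sample wells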); conditions: exon1htt(103Q)mCFP cell line, aggregate imaging, at 2 µM; inhibition of aggregation: stronger effect = higher value; nuclei count: measured here: cell count, toxicity
[3] = endothelial E-selectin expression blockers – imaging, HUVEC, immunofluorescence, MLSMR starter and 10KST1 sets, primary screen (AID 487;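 active means visually confirmed hit in the image check and inhibition above 20%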;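 on inhibition: signal is fraction of cell area covered by stained E-selectin grains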;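 on nuclei count: 100% = median nuclei count of all wells on the same plate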); conditions: HUVEC TNFalpha-induced E-selectin immunofluorescence imaging, at 2 µM; inhibition: stronger effect = higher value; nuclei count: measured here: cell number, toxicity
[4] = biological target: Voltage-gated potassium channel subunit beta-2 (Rattus norvegicus) (UniProt P62483); experiment: inhibitors of rat Kvbeta2 reductase activity – biochemical, NADPH fluorescence, primary screen (AID 622;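 active means fluorescence slope higher than the sample average by over 3 SD, cut at about -0.22 in these data, passing the limit was not always enough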;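 further: slope of raw intensity against log time taken from 70 to 1610 s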); conditions: recombinant KvBeta, 4-cyanobenzaldehyde reduction, at 10 µM, stronger effect = higher value
[5] = biological target: Voltage-gated potassium channel subunit beta-2 (Rattus norvegicus) (UniProt P62483); experiment: enhancers of rat Kvbeta2 NADPH turnover – biochemical, NADPH fluorescence, primary screen (AID 623;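 active means NADPH fluorescence slope more negative than the mean of all samples by about 3 SD, 99.7% confidence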;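 further: fluorescence intensity change per second fitted from 20 to 320 s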); conditions: Recombinant KvBeta, NADPH fluorescence decrease slope, 10 min; at 10 µM; stronger effect = lower value
[6] = biological target: Muscarinic acetylcholine receptor M4 (Homo sapiens) (UniProt P08173); experiment: M4-linked GIRK flux change, two-sided – cell-based, HEK293 M4/GIRK, thallium flux, BTC-AM, M4 allosteric agonist project, primary screen (AID 625;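 active means fluorescence slope after compound addition differing from the mean of all tested samples at 99.7% confidence, mostly higher but some lower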;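 further: thallium influx through GIRK channels coupled to M4 in HEK293 cells with BTC-AM dye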); conditions: at 10 µM, actives lie on both sides
In short: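 System: HEK293 cells with M4 receptor and GIRK channels | Incubation: Cells overnight at 37 °C, BTC-AM loading 1 h, reads 2 min total | Technique: Kinetic BTC-AM fluorescence sampled at 1 Hz, 10 s pre-addition baseline | Measure: Post-addition slope, 15–24 s, of baseline-normalized fluorescence | Control set: Carbachol positive, DMSO negative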

[7] = blockers of RIG-like receptor reporter activation – cell-based, Sendai virus stimulus, luciferase, 10K MLSCN set, TLR/RLR signaling modifier project, primary screen (AID 602276); conditions: HEK293 RL24 IRF3 luciferase reporter, at 10 µM, stronger effect = higher value;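 further: firefly luciferase from ISG56 promoter only with Renilla not read in this screen; 0% = Sendai virus plus DMSO and 100% = medium plus DMSO without virus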
[8] = TLR3 IRF3 reporter activation blockers – cell-based, poly I:C stimulus, luciferase, 10K MLSCN set, primary screen (AID 602277;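 active means inhibition of the reporter signal at or above 50%; inactive means inhibition below 50%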); conditions: HEK293-TLR3 RL24 IRF3 luciferase reporter, at 10 µM, stronger effect = higher value

Chain of Voltage-gated potassium channel subunit beta-2 (Rattus norvegicus) (P62483 whole entry, looked up): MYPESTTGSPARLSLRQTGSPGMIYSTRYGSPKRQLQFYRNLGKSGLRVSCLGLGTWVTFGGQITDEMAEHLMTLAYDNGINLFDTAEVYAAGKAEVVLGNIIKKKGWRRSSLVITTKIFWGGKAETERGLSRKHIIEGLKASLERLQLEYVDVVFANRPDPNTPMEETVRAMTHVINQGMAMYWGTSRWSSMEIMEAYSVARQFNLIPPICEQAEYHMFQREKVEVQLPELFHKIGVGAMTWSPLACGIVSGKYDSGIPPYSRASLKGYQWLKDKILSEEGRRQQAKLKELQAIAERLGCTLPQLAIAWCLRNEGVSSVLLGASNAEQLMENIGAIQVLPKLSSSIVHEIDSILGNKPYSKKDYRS
Chain of Muscarinic acetylcholine receptor M4 (Homo sapiens) (P08173 whole entry, looked up): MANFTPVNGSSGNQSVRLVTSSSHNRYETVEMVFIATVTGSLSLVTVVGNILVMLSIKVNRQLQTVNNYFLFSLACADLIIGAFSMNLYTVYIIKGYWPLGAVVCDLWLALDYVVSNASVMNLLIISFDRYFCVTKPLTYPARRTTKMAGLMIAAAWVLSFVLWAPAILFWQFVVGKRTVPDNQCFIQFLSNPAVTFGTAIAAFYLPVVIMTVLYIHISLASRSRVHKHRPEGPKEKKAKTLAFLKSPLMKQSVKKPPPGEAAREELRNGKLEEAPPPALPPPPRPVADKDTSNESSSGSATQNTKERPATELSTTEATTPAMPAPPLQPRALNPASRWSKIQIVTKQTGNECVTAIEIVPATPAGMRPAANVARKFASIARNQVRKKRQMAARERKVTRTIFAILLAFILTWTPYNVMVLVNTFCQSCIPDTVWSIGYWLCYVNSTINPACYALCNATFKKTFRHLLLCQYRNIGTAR

SMILES	cell count [1]	inhibition [1]	inhibition of aggregation [2]	nuclei count [2] [%]	inhibition [3]	nuclei count [3] [%]	fluorescence slope [4]	NADPH fluorescence slope [5]	fluorescence slope [6]	inhibition [7]	inhibition [8]
CC(NO)C(C)(C)NO (stereo not drawn)	331	4.4% (inactive)	-7.5% (inactive)	101	-18.8% (inactive)	126	-0.493 (inactive)	9e-05 (inactive)	0.00819 (inactive)	3.35% (inactive)	10.7% (inactive)
O=c1cc(CSc2nnc(COc3ccc(Cl)cc3)o2)c2ccccc2[nH]1	544	-6.2% (inactive)	8% (inactive)	98.4	-46.6% (inactive)	153	-0.497 (inactive)	7.1e-08 (inactive)	0.00464 (inactive)	1.93% (inactive)	-11.9% (inactive)
O=C(CCN1CCN(C(=O)c2ccco2)CC1)Nc1ccc(F)cc1	356	-2.6% (inactive)	-11.1% (inactive)	87.1	-78.7% (inactive)	108	-0.459 (inactive)	0.000122 (inactive)	0.00658 (inactive)	11.5% (inactive)	20.2% (inactive)
CCCOc1ccc(N2C(=O)CC(NCCCN3CCC(C(N)=O)CC3)C2=O)cc1 (stereo not drawn)	322	-0.7% (inactive)	9.6% (inactive)	121	-32% (inactive)	110	-0.429 (inactive)	-4.4e-05 (inactive)	0.00445 (inactive)	19.4% (inactive)	19.7% (inactive)
O=C(C1CCN(S(=O)(=O)c2cccnc2)CC1)N1CCN(c2ccc(Cl)cc2)CC1	447	-1.6% (inactive)	11.5% (inactive)	109	-26.1% (inactive)	100	-0.447 (inactive)	3.3e-05 (inactive)	0.00572 (inactive)	7.3% (inactive)	-25.5% (inactive)
COc1cccc(C(=O)Nc2cc(NC(=O)c3ccco3)ccc2OC)c1	406	10.9% (inactive)	24.4% (inactive)	88.1	17.3% (inactive)	98.6	-0.572 (inactive)	-3.4e-05 (inactive)	0.00583 (inactive)	19.4% (inactive)	4.19% (inactive)
COc1ccc(CCN2C(=O)C3C4C=CC(C4)C3C2=O)cc1OC (stereo not drawn)	493	-3.8% (inactive)	2.1% (inactive)	105	-4.2% (inactive)	99.7	-0.451 (inactive)	-4e-05 (inactive)	0.00653 (inactive)	10.2% (inactive)	12.7% (inactive)
Cc1[nH]c(=O)[nH]c(=O)c1S(=O)(=O)N1c2ccc(F)cc2CCC1C (stereo not drawn)	307	-3.4% (inactive)	-5% (inactive)	112	-175% (inactive)	96.2	-0.461 (inactive)	-3.2e-05 (inactive)	0.00639 (inactive)	9.62% (inactive)	21.9% (inactive)
Cc1ccc(-c2nnnn2CS(=O)(=O)c2ccccc2)cc1	433	-11.8% (inactive)	-9.7% (inactive)	114	-19.4% (inactive)	122	-0.598 (inactive)	-1.2e-05 (inactive)	0.006 (inactive)	16.3% (inactive)	10.5% (inactive)
CCN(C(=O)c1c(-c2ccccc2)noc1C)c1ccccc1	600	1% (inactive)	1.1% (inactive)	106	-39.7% (inactive)	95.6	-0.534 (inactive)	-1.1e-05 (inactive)	0.00432 (inactive)	22.5% (inactive)	22.7% (inactive)
O=C(OCC(=O)N1CCCC1)c1cncc(Br)c1	682	16.5% (inactive)	23.5% (inactive)	83	35.3% (inactive)	102	-0.207 (inactive)	-2.4e-05 (inactive)	0.00528 (inactive)	11.4% (inactive)	0.097% (inactive)
Cc1cc(C)n(-c2nc3ccccc3c(=O)n2OCCOc2ccccc2)n1	533	-9% (inactive)	-7.8% (inactive)	107	-17.9% (inactive)	94.2	-0.453 (inactive)	8.7e-05 (inactive)	0.00727 (inactive)	-12.3% (inactive)	-13.3% (inactive)
CC(=O)Nc1ccc(S(=O)(=O)n2nc(C)cc2C)cc1	495	-20.7% (inactive)	-16.2% (inactive)	108	-163% (inactive)	105	-0.546 (inactive)	-0.000136 (inactive)	0.00409 (inactive)	10% (inactive)	7.63% (inactive)
O=C(Nc1ccc(N2CCOCC2)cc1)Nc1ccc2nc(-c3ccco3)c(-c3ccco3)nc2c1	695	-0.7% (inactive)	-8.6% (inactive)	98.1	-177% (inactive)	140	-0.516 (inactive)	-5.3e-05 (inactive)	0.00225 (inactive)	38.7% (inactive)	0.682% (inactive)
CCOC(=O)C1=C(CC)Nc2ccccc2N=C1NC(=O)Cn1cnc2ccccc2c1=O	529	6.3% (inactive)	6.9% (inactive)	117	-28.7% (inactive)	123	-0.534 (inactive)	-4.1e-05 (inactive)	0.00608 (inactive)	10.4% (inactive)	20% (inactive)
CCCCOc1cccc(NC(=O)CSc2nccn2C)c1	397	2.5% (inactive)	0.8% (inactive)	96.8	6.2% (inactive)	108	-0.318 (inactive)	-3.3e-05 (inactive)	0.00562 (inactive)	-4.33% (inactive)	-42.2% (inactive)
CCCC1CCC(C(=O)Nn2c(C)nc3ccccc3c2=O)CC1 (stereo not drawn)	340	0% (inactive)	-13.5% (inactive)	73.2	11.4% (inactive)	79	-0.472 (inactive)	-2.4e-05 (inactive)	0.00445 (inactive)	15.6% (inactive)	18.5% (inactive)
COc1ccc2cc(C#N)c(NC(C)C)nc2c1	481	3.6% (inactive)	-25.6% (inactive)	96.4	-23.1% (inactive)	108	-0.495 (inactive)	-0.000141 (inactive)	0.00581 (inactive)	8% (inactive)	23% (inactive)
COC(=O)c1cnn2c(C(F)(F)F)cc(-c3ccco3)nc12	246	0.2% (inactive)	38.2% (inactive)	75.8	42.4% (inactive)	72.5	-0.276 (inactive)	-8.1e-06 (inactive)	0.00336 (inactive)	8.92% (inactive)	9.22% (inactive)
NCC(O)COc1ccc2c(c1)OCO2 (stereo not drawn)	378	-7% (inactive)	-7.4% (inactive)	99.3	-61.9% (inactive)	103	-0.551 (inactive)	-0.000108 (inactive)	0.00335 (inactive)	-1.42% (inactive)	3.66% (inactive)
COc1ccccc1NC1=C(C)C(=O)CC1	537	10.5% (inactive)	7.8% (inactive)	88.4	-5.6% (inactive)	102	-0.246 (inactive)	-3e-05 (inactive)	0.00566 (inactive)	19.4% (inactive)	34% (inactive)
CCN(CC)C(=O)c1sc(NC(=O)c2ccco2)c(C#N)c1C	752	-1.3% (inactive)	-26% (inactive)	118	1.3% (inactive)	117	-0.586 (inactive)	1.3e-05 (inactive)	0.00573 (inactive)	11.4% (inactive)	13.3% (inactive)
COc1cccc(CNC(=O)C2CCN(c3cnccn3)CC2)c1	399	-8.4% (inactive)	17.9% (inactive)	98.8	-82.7% (inactive)	86.8	-0.548 (inactive)	5.8e-06 (inactive)	0.00424 (inactive)	18.8% (inactive)	18.1% (inactive)
N#C/C(C(=O)c1ccccc1)=C1/CCCN1	328	0.4% (inactive)	-10.6% (inactive)	109	-66.4% (inactive)	134	-0.567 (inactive)	-5.4e-05 (inactive)	0.00513 (inactive)	4.87% (inactive)	-17.4% (inactive)
CC12C(=O)N(CCC(=O)O)C(=O)C1C1C=CC2C1 (stereo not drawn)	666	23.6% (active)	3.1% (inactive)	99.2	7.8% (inactive)	114	-0.456 (inactive)	-4.5e-05 (inactive)	0.00503 (inactive)	17.6% (inactive)	21.9% (inactive)
Cc1ccc2ncnc(NCCCN3CCOCC3)c2c1	339	-0.6% (inactive)	4.8% (inactive)	101	-25.5% (inactive)	115	-0.484 (inactive)	-0.000336 (inactive)	0.00376 (inactive)	-18.7% (inactive)	-21.1% (inactive)
COc1cccc(S(=O)(=O)Nc2cccnc2)c1	625	-15.2% (inactive)	-31.5% (inactive)	119	-20.1% (inactive)	96.4	-0.552 (inactive)	3.5e-05 (inactive)	0.00542 (inactive)	5.36% (inactive)	-3.49% (inactive)
Cc1ccc(S(=O)(=O)N2CCCC2C(=O)n2nc(C)cc2C)cc1 (stereo not drawn)	432	-12.3% (inactive)	15.8% (inactive)	86.2	46.7% (inactive)	93.5	-0.341 (inactive)	-4.4e-05 (inactive)	0.00537 (inactive)	12.5% (inactive)	19.1% (inactive)

Reference: PubChem BioAssay
